Experimental data collected from several papers.
Protocols differ between the studies behind these lines.
Target: Myotonin-protein kinase (DMPK, Homo sapiens, UniProt Q09013)
Sequence (Q09013 1-629, as in one of the studies): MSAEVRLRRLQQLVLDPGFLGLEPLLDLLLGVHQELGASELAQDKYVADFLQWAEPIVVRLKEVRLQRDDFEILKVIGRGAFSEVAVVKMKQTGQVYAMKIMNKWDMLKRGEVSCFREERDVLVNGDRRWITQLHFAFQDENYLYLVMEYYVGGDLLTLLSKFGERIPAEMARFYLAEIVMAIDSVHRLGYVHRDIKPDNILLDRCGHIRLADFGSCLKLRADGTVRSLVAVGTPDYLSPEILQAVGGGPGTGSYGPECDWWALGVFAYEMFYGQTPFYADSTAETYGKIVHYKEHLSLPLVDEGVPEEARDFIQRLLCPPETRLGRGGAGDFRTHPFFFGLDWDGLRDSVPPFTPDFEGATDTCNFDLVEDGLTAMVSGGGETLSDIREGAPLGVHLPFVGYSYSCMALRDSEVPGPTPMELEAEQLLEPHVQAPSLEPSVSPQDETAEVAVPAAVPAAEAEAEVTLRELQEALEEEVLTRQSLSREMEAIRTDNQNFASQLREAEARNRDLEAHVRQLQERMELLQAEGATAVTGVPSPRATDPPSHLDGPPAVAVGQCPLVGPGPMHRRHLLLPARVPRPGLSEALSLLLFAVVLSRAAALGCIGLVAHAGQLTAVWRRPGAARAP

C#Cc1n[nH]c2c(-c3cn([C@@H](C)c4ccccc4)c(=O)[nH]c3=O)cc(F)cc12
inhibition (enzyme activity; inhibitor; 0.1 µM): -4%

Cn1cncc1[C@](O)(COc1ccc(C#N)cc1-c1ccc(OC(F)(F)F)cc1)c1ccc(C#N)cc1
remaining binding (cell-free assay; competition with immobilised ligand; 1 µM): 98%

COc1ncccc1-c1cnn2ccc(N3CCN(C(=O)OC(C)C)CC3)nc12
remaining binding (binding; competition with immobilised ligand; 1 µM): 98%

O=c1[nH]c2ccccc2n1C1CCN(Cc2ccc(-c3[nH]c4cc5ncnc5cc4nc3-c3ccccc3)cc2)CC1
remaining signal (cell-free assay; 0.5 µM): 98%

Cc1nn(C)cc1-c1nc2c(N3CCN(Cc4ccc(Cl)cc4)CC3)c(Cl)cnc2[nH]1
remaining binding (binding; competition with immobilised ligand; 1 µM): 100%

Cn1cc(-c2cccc(N3CCc4c(sc5c4CC(C)(C)C5)C3=O)c2CO)cc(Nc2ccncn2)c1=O
inhibition (enzyme activity; inhibitor; 1 µM): -4%

C#Cc1n[nH]c2c(-c3cn([C@@H](C)c4ccccn4)c(=O)[nH]c3=O)cc(F)cc12
inhibition (enzyme activity; inhibitor; 0.1 µM): 3.2%

CC(C)(C)c1cc(C=C(C#N)C#N)cc(Br)c1O
remaining activity (enzyme activity; inhibitor; 0.5 µM): 96.9%

Cn1cc(-c2cc(F)cc(N3CCn4c(cc5c4CCCC5)C3=O)c2CO)cc(Nc2ccc(N3CCN(C4COC4)CC3)cn2)c1=O
inhibition (enzyme activity; inhibitor; 0.1 µM): -7%

Nc1ncc(-c2nc(N3CCOCC3)nc(N3CCOCC3)n2)c(C(F)F)n1
remaining binding (binding; competition with immobilised ligand; 10 µM): 76%
